Key:
Format in all cases: functional
[1] = tested on: MDA-MB-468; experiment: Growth inhibition of human MDA-MB-468 cells after 48 hrs by sulforhodamine B assay; details: MDA-MB-468, 48 h; for CC50: read-out: LC50 (the source's name)
Method in brief: (§1)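 Adherent NCI-60 lines were grown in RPMI 1640 with 5% FBS and 2 mM L-glutamine, plated at 5000–40,000 cells/well and preincubated 24 h. They were then exposed to five concentrations (0.01–100 µM, from a DMSO stock) for 48 h at 37 °C, 5% CO2. Cells were fixed with cold TCA (10% final, 60 min, 4 °C) and stained with 0.4% SRB. Dye was solubilized in 10 mM Tris base and A515 read. GI50 was derived from time-zero, control and treated absorbances.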

[2] = tested on: HT-29; experiment: Cytotoxicity against human HT-29 cells assessed as cell growth at 100 uM after 48 hrs by sulforhodamine B assay; details: HT-29, 48 h, read-out: Activity
Method in brief: (§2)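 Five-dose NCI panel run at 0.01, 0.1, 1, 10 and 100 µM. Cells were in RPMI 1640 with 5% FBS and 2 mM L-glutamine, seeded at 5000–40,000 cells/well and pre-incubated 24 h. Drug was diluted from a DMSO stock into medium with 50 µg/ml gentamicin. Exposure was 48 h at 37 °C, 5% CO2. Cells were fixed with cold TCA and stained with 0.4% SRB, read at 515 nm. Percent growth came from time-zero, control and test absorbances.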

[3] = tested on: CAKI-1; experiment: Cytotoxicity against human Caki1 cells assessed as cell growth at 1 uM after 48 hrs by sulforhodamine B assay; details: CAKI-1, 48 h, read-out: Activity
Method in brief: (§3)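 NCI-60 five-dose screen. Cells were grown in RPMI 1640 with 5% FBS and 2 mM L-glutamine and preincubated 24 h. Compound (DMSO stock) was tested at 0.01, 0.1, 1, 10 and 100 µM for 48 h at 37 °C. Cells were fixed in situ with cold TCA (final 10%) and stained with 0.4% SRB. A515 was read, and percent growth was calculated against time-zero and control plates.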

[4] = tested on: UACC-257; experiment: Cytotoxicity against human UACC257 cells assessed as cell growth at 1 uM after 48 hrs by sulforhodamine B assay; details: UACC-257, 48 h, read-out: Activity
[5] = tested on: EKVX; experiment: Cytotoxicity against human EKVX cells assessed as cell growth at 10 '-5 M after 48 hrs by sulforhodamine B assay; details: read-out: Activity
Method in brief: (§4)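 Primary one-dose screen across the NCI 60-line panel at 10 µM. Cells were grown in RPMI 1640 with 5% FBS and 2 mM L-glutamine and held 24 h before drug. Drug was diluted from a DMSO concentrate. Exposure was 48 h at 37 °C, 5% CO2. Cells were fixed with TCA and stained with SRB, with absorbance read at 515 nm. Percent growth was calculated against time-zero and untreated control.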

[6] = tested on: A498; experiment: Cytotoxicity against human A498 cells assessed as cell growth at 10 '-5 M after 48 hrs by sulforhodamine B assay; details: A498, 48 h, read-out: Activity
Method in brief: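 Primary NCI-60 single-dose screen at 10 µM. Cells were grown in RPMI 1640 with 5% FBS and 2 mM L-glutamine and plated 24 h before drug addition. Compound was solubilized in DMSO, then exposed for 48 h at 37 °C under 5% CO2. Cells were TCA-fixed and stained with SRB, and absorbance was read at 515 nm. Growth was expressed relative to time-zero and untreated controls.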

[7] = tested on: SF-539; experiment: Cytotoxicity against human SF539 cells assessed as cell growth at 100 uM after 48 hrs by sulforhodamine B assay; details: SF-539, 48 h, read-out: Activity
[8] = tested on: BT-549; experiment: Cytotoxicity against human BT549 cells assessed as cell growth at 100 uM after 48 hrs by sulforhodamine B assay; details: BT-549, 48 h, read-out: Activity; method in brief: as §3
[9] = tested on: NCI-H460; experiment: Cytotoxicity against human NCI-H460 cells assessed as cell growth at 100 uM after 48 hrs by sulforhodamine B assay; details: NCI-H460, 48 h, read-out: Activity
[10] = tested on: OVCAR-3; experiment: Growth inhibition of human OVCAR3 cells after 48 hrs by sulforhodamine B assay; details: OVCAR-3, 48 h; for CC50: read-out: LC50 (the source's name); method in brief: as §1
[11] = tested on: OVCAR-3; experiment: Cytotoxicity against human OVCAR3 cells assessed as cell growth at 10 '-5 M after 48 hrs by sulforhodamine B assay; details: OVCAR-3, 48 h, read-out: Activity
[12] = tested on: A549; experiment: Cytotoxicity against human A549 cells assessed as cell growth at 0.01 uM after 48 hrs by sulforhodamine B assay; details: A549, 48 h, read-out: Activity; method in brief: as §3
[13] = tested on: MDA-MB-468; experiment: Cytotoxicity against human MDA-MB-468 cells assessed as cell growth at 100 uM after 48 hrs by sulforhodamine B assay; details: MDA-MB-468, 48 h, read-out: Activity
[14] = Cytotoxicity against human Hs 578T cells assessed as cell growth at 100 uM after 48 hrs by sulforhodamine B assay; details: read-out: Activity
[15] = tested on: HCC 2998; experiment: Cytotoxicity against human HCC2998 cells assessed as cell growth at 0.1 uM after 48 hrs by sulforhodamine B assay; details: HCC 2998, 48 h, read-out: Activity; method in brief: as §2
[16] = tested on: OVCAR-3; experiment: Cytotoxicity against human OVCAR3 cells assessed as cell growth at 100 uM after 48 hrs by sulforhodamine B assay; details: OVCAR-3, 48 h, read-out: Activity
[17] = tested on: UO-31; experiment: Cytotoxicity against human UO31 cells assessed as cell growth at 100 uM after 48 hrs by sulforhodamine B assay; details: UO-31, 48 h, read-out: Activity
[18] = tested on: COLO 205; experiment: Growth inhibition of human COLO205 cells after 48 hrs by sulforhodamine B assay; details: COLO 205, 48 h; for CC50: read-out: LC50 (the source's name)
Method in brief: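 Cells were in RPMI 1640 with 5% FBS and pre-incubated 24 h. Read-out was TCA fixation, SRB staining and absorbance at 515 nm. GI50 was the concentration where [(Ti−Tz)/(C−Tz)]×100 = 50, taken from log concentration vs % growth curves. It is given as ">" the top concentration when not reached.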

[19] = tested on: MOLT-4; experiment: Cytotoxicity against human MOLT4 cells assessed as cell growth at 0.1 uM after 48 hrs by sulforhodamine B assay; details: MOLT-4, 48 h, read-out: Activity
[20] = tested on: DU-145; experiment: Cytotoxicity against human DU145 cells assessed as cell growth at 10 '-5 M after 48 hrs by sulforhodamine B assay; details: DU-145, 48 h, read-out: Activity; method in brief: as §4
[21] = tested on: SW-620; experiment: Growth inhibition of human SW620 cells after 48 hrs by sulforhodamine B assay; details: SW-620, 48 h; for CC50: read-out: LC50 (the source's name); method in brief: as §1
[22] = tested on: U-251; experiment: Cytotoxicity against human U251 cells assessed as cell growth at 10 uM after 48 hrs by sulforhodamine B assay; details: U-251, 48 h, read-out: Activity
[23] = tested on: EKVX; experiment: Cytotoxicity against human EKVX cells assessed as cell growth at 1 uM after 48 hrs by sulforhodamine B assay; details: read-out: Activity; method in brief: as §2
[24] = tested on: A498; experiment: Cytotoxicity against human A498 cells assessed as cell growth at 0.01 uM after 48 hrs by sulforhodamine B assay; details: A498, 48 h, read-out: Activity; method in brief: as §3
[25] = tested on: NCI-H460; experiment: Growth inhibition of human NCI-H460 cells after 48 hrs by sulforhodamine B assay; details: NCI-H460, 48 h; method in brief: as §1

SMILES | GI50 [1] [nM] | TGI [1] [nM] | CC50 [1] [nM] | growth at 100 µM [2] [%] | growth at 1 µM [3] [%] | growth at 1 µM [4] [%] | growth at 10 µM [5] [%] | growth at 10 µM [6] [%] | growth at 100 µM [7] [%] | growth at 100 µM [8] [%] | growth at 100 µM [9] [%] | GI50 [10] [nM] | TGI [10] [nM] | CC50 [10] [nM] | growth at 10 µM [11] [%] | growth at 0.01 µM [12] [%] | growth at 100 µM [13] [%] | growth at 100 µM [14] [%] | growth at 0.1 µM [15] [%] | growth at 100 µM [16] [%] | further results
Cc1ccc2nc(Nc3c(C)cccc3C)sc2c1 | 330 | > 100000 | > 100000 | 39 | 39 | 83 | 54.1 | 38 | 48 | 73 | 51 | > 100000 | > 100000 | > 100000 | 18.7 | 103 | 27 | 27 | 90 | 66 | growth at 100 µM [17]: 80%; TGI [18]: > 100000 nM; CC50 [18]: > 100000 nM; growth at 0.1 µM [19]: 111%; growth at 10 µM [20]: 62.1%; GI50 [21]: 949 nM; TGI [21]: > 100000 nM; CC50 [21]: > 100000 nM; growth at 10 µM [22]: 63%; growth at 1 µM [23]: 62%; growth at 0.01 µM [24]: 75%; LC50 (concentration killing 50% of cells) [25]: > 100000 nM; TGI [25]: > 100000 nM
Clc1cccc(Cl)c1Nc1nc2cccc(Cl)c2s1 | 343 | 1740 | 5790 | -56 | 18 | 68 | -7.99 | -53.6 | -57 | -48 | -39 | 983 | 2200 | 4860 | -61.4 | 103 | -59 | -17 | 87 | -76 | growth at 100 µM [17]: -62%; GI50 [18]: 1400 nM; TGI [18]: 2810 nM; CC50 [18]: 5670 nM; growth at 0.1 µM [19]: 109%; growth at 10 µM [20]: -7.04%; GI50 [21]: 1320 nM; TGI [21]: 2780 nM; CC50 [21]: 5860 nM; growth at 10 µM [22]: -84%; growth at 1 µM [23]: 15%; growth at 0.01 µM [24]: 85%; GI50 [25]: 1320 nM; TGI [25]: 2970 nM
